Source: PubChem (several laboratories)
HUVEC prolif 384 – human endothelial cell proliferation inhibition; viability, % at 10 µM (by protocol); HUVEC proliferation, CellTiter-Glo luminescence, 72 h; active compounds read low; 1.1% of 86,000 active;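 active = viability at or below 30%; inactive = viability above 30%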;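 note: 100% = median luminescence of DMSO-only cell control wells on each plate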
ERb coact inh – blocks coactivator binding to human estrogen receptor beta; Q92731; TR-FRET ER-beta LBD / SRC1-Cy5 peptide binding; receptor agonist-loaded with 1 µM estradiol; inhibition, % at 25.6 µM; 1.3% of 86,000 active;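 active = compounds whose percent inhibition of the receptor-coactivator binding signal exceeds about 50% in the single-dose screen, limit read from the data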;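 note: 0% = receptor plus peptide wells without compound and 100% = peptide-only wells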
Target sequence (Q92731 whole entry, looked up, the tested form may be a part): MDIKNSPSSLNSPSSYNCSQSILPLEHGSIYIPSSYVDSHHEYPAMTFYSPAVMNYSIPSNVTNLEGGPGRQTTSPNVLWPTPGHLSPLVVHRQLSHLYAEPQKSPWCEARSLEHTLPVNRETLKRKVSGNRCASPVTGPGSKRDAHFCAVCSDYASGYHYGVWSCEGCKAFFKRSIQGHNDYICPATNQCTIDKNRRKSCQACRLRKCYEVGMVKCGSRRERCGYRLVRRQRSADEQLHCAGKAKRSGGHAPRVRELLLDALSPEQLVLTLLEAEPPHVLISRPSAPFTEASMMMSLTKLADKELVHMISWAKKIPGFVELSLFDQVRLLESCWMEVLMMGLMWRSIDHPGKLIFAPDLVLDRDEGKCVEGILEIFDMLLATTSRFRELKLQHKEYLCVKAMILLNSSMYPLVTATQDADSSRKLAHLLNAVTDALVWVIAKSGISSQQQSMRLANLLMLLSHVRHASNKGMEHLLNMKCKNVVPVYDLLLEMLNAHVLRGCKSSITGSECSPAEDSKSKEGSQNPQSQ
H69AR inhibit – blocks growth of human H69AR lung tumor cells; viability, % at 10 µM; AID 598; H69AR lung tumor viability, ATP luminescence, 72 h; active compounds read low; 6% of 85,000 active;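 active = viability at or below 40%; inactive = viability above 40%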;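 note: multidrug resistant small cell line overexpressing MRP-1 efflux transporter; 100% = mean luminescence of untreated control wells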
ERa coact inh – blocks coactivator binding to human estrogen receptor alpha | P03372 | inhibition, % at 25.6 µM | TR-FRET ER-alpha LBD / SRC-1 peptide, estradiol-bound | AID 629 | 1.7% of 86,000 active; in the data active = inhibition above about 50%;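 note: 0% = receptor plus peptide control and 100% = peptide only without receptor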
ERa coact pot – ER-alpha (human) coactivator binding potentiation | P03372 | TR-FRET ERalpha-LBD/SRC-Cy5 coactivator binding, 2 h; 100 = basal binding, no effect | coactivator binding (% of control), % at 25.6 µM | AID 639 | 1.3% of 86,000 active; in the data active = activity above about 200%;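 note: binding measured in presence of low estradiol as agonist stimulus; 0% = peptide alone without receptor and 100% = receptor with peptide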
Fibroblast inh – blocks proliferation of human lung fibroblasts. LL 47 human lung fibroblast viability, ATP luminescence; active compounds read low. viability, % at 10 µM. 1.1% of 85,000 active;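 active = viability at or below 50% in the single dose screen; inactive = viability above 50%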;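 note: compound exposure lasted 72 h before the ATP readout; 100% = median luminescence of untreated cell-only wells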
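Test system: LL 47 human lung fibroblasts / Incubation: 72 h compound exposure at 37 °C after overnight plating / Technique: luminescent ATP detection, CellTiter-Glo / Compound dosing: 0.1% DMSO in all compound wells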
* = called active by the depositor; nt = no result given; [ ] = remark or other dose. Rows were chosen to be rich in hits. Some 9.2% of all compounds tested hit in one or more screens of this group.

SMILES | HUVEC prolif 384 | ERb coact inh | H69AR inhibit | ERa coact inh | ERa coact pot | Fibroblast inh
O=c1c2c(nc3c(-c4ccc(Cl)cc4)c[nH]n13)CCCC2 | 58.4 | 29.8 | 19.8* | 25.4 | 67.5 | 60.2
CCOC(=O)CSc1nc2cc(C)ccc2cc1C#N | 77.7 | 3.0 | 34.1* | 3.6 | 111.2 | 83.2
COc1ccc(OC)c(Nc2ncnc3ccccc23)c1 | 105.1 | 13.3 | 91.8 | -87.4 | 122.5 | 99.2
COC(=O)c1cc(COc2ccc3c4c(c(=O)oc3c2)CCCC4)c(C)o1 | 91.9 | 3.2 | 84.2 | -3.9 | 121.8 | 110.1
COc1ccc(-c2cc(CCCC(=O)NCc3ccccn3)no2)cc1 | 104.7 | -7.3 | 100.2 | -4.2 | 133.9 | 95.2
O=C(NCC(c1cccs1)N1CCOCC1)c1cc2ccccc2o1 (configuration not stated) | 104.8 | -11.3 | 89.7 | -5.9 | 111.4 | 100.1
COc1ccc2cc3cc(C(=O)NCCc4ccc(OC)c(OC)c4)oc3nc2c1 | 25.0* | -0.3 | 29.0* | 20.9 | 98.4 | 119.5
O=C(CSc1nc2ccccc2[nH]1)NCCN1CCCCC1 | 92.2 | -19.1 | 85.6 | -7.0 | 113.8 | 93.9
CCCC1=Nc2cc(C(=O)NCCCOC(C)C)ccc2Sc2ccccc21 | 43.0 | 0.2 | 16.4* | 4.9 | 82.5 | 50.1
C#CCN1C(=O)C(O)(CC(=O)c2ccc3c(c2)OCCO3)c2ccccc21 (configuration not stated) | 81.3 | 12.8 | 34.5* | -1.2 | 106.0 | 100.1
CN=C1SC(CC(=O)Nc2ccc(C(C)=O)cc2)C(=O)N1C (configuration not stated) | 100.8 | 70.9* | 104.9 | 79.4* | 51.8 | 97.9
COc1cc2c(cc1NC(=O)Cn1cnc3c1c(=O)n(C)c(=O)n3C)oc1ccccc12 | 76.0 | -1.9 | 8.1* | -3.3 | 165.8 | 85.9
CCOc1ccc(NC(=O)CCN2CCN(S(=O)(=O)c3ccc(Cl)cc3)CC2)cc1 | 96.5 | -6.4 | 67.1 | -9.7 | 101.3 | 103.5
CC(=O)CC(=O)Nc1ccccc1NC(C)=O | 103.5 | 0.3 | 93.5 | -0.8 | 121.9 | 94.4
COC(=O)C1=C(C)NC2=C(C(=O)CC(c3cccs3)C2)C1c1ccsc1 (configuration not stated) | 71.3 | -5.7 | 23.6* | 2.0 | 106.0 | 68.8
COc1ccc(N(Cc2ccccc2)S(=O)(=O)c2cccc(C(=O)NC3=NCCS3)c2)cc1 | 78.1 | -3.2 | 69.8 | 0.2 | 91.8 | 99.9
CCOC(=O)CSC1=C(C#N)C(c2ccc(C)cc2)C(C(=O)OC)C(=O)N1 (configuration not stated) | 103.0 | -4.6 | 73.8 | -6.6 | 114.2 | 98.8
CCCn1c2c(c(O)c(C(=O)Nc3nc(C)cs3)c1=O)CCCC2 | 109.0 | -1.7 | 89.6 | -5.1 | 117.6 | 105.0
COC(=O)C1=C(Nc2ccc(C)cc2)C=C(C)C(C(=O)OC)C1c1cccc(OC)c1 (configuration not stated) | 72.9 | -3.6 | 17.2* | -10.1 | 111.6 | 59.5
NCCN1CCN(CCN)CC1 | 104.3 | -1.1 | 98.9 | -12.3 | 105.8 | 99.6
CSc1nc2ccc3nc(NC(=O)c4ccc(Cl)s4)sc3c2s1 | 104.3 | 35.3 | 65.8 | 58.8*[fluorescence artefact?] | 87.5 | 97.5
O=C(CSc1ncn[nH]1)N(C1CCCCC1)C1CCCCC1 | 100.5 | -14.0 | 91.6 | -0.3 | 107.0 | 105.7
O=C(COc1ccc(Br)cc1)Nc1ccc(-c2nnc(-c3ccco3)o2)cc1 | 71.4 | 3.0 | 99.1 | 3.5 | 267.8*[fluorescence artefact?] | 95.5
Cc1ccc(C)c(OCC(=O)NCCN(C)C)c1 | 92.5 | -2.7 | 104.5 | -5.6 | 98.5 | 97.6
O=C(Nc1ccc(N2CCCC2)cc1)C(Cl)c1ccccc1 (configuration not stated) | 97.4 | 50.3* | 21.6* | 58.8* | 46.8 | 91.9
Fc1ccc(Br)cc1C1C=C(c2ccc(Br)cc2)Nc2ncnn21 (configuration not stated) | 63.1 | -2.3 | 18.0* | -2.2 | 107.7 | 60.2
COc1ccc(CCn2c(-c3ccco3)nc3oc4ccccc4c(=O)c3c2=O)cc1 | 74.3 | 8.2 | nt | 15.6 | 123.1 | 101.1
CCn1c(SCc2ccccc2)nnc1-c1ccc(S(=O)(=O)N2CCCCC2)cc1 | 99.9 | 0.6 | 26.1* | -4.6 | 115.6 | 86.2
